Assay results as given in ChEMBL document CHEMBL1157912, “Impact of nature and length of linker incorporated in agonists on toll-like receptor 9-mediated immune responses” (J Med Chem, 2010).

How the values were obtained:
[1] = molecular target: T1, Toll-like receptor 9 (Mus musculus) (UniProt Q9EQU3); test: Induction of TLR9-mediated IL12 production in C57BL/6 mouse spleen cells after 24 hrs by ELISA; type: cell-based
T1 sequence (whole entry): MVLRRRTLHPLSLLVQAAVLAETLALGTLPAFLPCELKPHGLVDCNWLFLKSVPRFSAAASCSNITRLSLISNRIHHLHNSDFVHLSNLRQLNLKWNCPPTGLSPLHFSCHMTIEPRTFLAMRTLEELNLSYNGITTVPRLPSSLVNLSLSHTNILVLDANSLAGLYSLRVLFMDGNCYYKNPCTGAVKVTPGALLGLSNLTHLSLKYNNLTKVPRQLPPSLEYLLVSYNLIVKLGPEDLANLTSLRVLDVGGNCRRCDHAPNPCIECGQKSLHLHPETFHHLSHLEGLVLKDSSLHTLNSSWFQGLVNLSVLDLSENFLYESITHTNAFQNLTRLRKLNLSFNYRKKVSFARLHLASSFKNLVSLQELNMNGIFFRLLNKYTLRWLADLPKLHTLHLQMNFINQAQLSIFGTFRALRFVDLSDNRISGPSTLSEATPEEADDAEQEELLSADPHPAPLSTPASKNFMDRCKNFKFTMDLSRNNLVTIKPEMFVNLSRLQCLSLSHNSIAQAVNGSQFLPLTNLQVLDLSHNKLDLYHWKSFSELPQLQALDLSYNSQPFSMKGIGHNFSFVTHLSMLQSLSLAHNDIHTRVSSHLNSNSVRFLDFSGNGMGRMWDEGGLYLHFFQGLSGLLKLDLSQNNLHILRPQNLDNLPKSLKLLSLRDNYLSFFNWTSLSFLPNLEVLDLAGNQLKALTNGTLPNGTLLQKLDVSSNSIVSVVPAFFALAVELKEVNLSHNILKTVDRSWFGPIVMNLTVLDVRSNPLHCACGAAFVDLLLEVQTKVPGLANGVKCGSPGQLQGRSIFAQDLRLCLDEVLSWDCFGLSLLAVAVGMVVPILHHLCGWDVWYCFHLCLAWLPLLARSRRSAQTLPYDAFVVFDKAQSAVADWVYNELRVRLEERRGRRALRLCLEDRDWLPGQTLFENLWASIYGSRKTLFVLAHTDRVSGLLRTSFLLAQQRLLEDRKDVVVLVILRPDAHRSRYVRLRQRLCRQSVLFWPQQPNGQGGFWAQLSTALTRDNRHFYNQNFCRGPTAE
In short: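 C57BL/6 mouse spleen cells were cultured with agonists at 0.1, 0.3, 1, 3 and 10 μg/mL for 24 h. Secreted IL-12 and IL-6 in the supernatants were measured by ELISA. Values are averages of triplicate wells from one representative of at least two independent experiments.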

[2] = molecular target: T2, Toll-like receptor 9 (Homo sapiens) (UniProt Q9NR96); test: Induction of TLR9-mediated immune stimulation in human PBMC assessed as IL2R production at 10 ug/ml after 24 hrs by luminex multiplex assay (RVb = 0.02 +/- 0.01 ng/ml)
T2 sequence (whole entry): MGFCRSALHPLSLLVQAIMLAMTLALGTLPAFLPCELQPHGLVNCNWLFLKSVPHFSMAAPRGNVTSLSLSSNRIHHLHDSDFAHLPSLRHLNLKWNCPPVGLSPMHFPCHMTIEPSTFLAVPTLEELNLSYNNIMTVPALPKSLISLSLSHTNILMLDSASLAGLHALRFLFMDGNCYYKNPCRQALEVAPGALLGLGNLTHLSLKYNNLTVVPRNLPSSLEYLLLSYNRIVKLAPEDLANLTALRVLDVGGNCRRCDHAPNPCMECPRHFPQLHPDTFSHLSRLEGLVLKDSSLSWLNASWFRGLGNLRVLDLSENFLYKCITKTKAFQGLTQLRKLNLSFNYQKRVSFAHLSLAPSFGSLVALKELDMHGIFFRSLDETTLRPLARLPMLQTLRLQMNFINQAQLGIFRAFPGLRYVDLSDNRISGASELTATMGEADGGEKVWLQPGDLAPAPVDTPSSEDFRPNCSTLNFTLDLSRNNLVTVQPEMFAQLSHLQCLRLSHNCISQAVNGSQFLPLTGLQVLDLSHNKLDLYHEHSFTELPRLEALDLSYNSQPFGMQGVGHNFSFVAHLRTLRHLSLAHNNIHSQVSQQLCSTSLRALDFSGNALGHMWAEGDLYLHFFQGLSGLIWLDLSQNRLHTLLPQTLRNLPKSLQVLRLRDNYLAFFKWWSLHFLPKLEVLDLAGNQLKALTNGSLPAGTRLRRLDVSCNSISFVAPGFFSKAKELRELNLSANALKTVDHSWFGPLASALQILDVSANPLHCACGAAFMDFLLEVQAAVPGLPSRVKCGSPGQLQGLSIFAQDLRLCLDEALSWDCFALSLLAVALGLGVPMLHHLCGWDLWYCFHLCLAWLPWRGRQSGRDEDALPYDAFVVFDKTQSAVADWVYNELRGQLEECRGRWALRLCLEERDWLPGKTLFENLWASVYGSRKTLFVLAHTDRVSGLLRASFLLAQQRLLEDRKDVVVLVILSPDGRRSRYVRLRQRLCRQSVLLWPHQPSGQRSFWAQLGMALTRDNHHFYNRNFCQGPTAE

[3] = molecular target: T2, Toll-like receptor 9 (Homo sapiens); test: Induction of TLR9-mediated immune stimulation in human PBMC assessed as IL12 production at 2 ug/ml after 24 hrs by luminex multiplex assay (RVb = 0.00 ng/ml)

Cc1cn([C@H]2C[C@H](OCCC(O)CCOP(=O)(S)O[C@H]3C[C@H](n4cc(C)c(=O)[nH]c4=O)O[C@@H]3COP(=O)(S)O[C@H]3[C@@H](O)[C@H](n4ccc(N)nc4=O)O[C@@H]3COP(=O)(S)O[C@H]3C[C@H](n4cc(C)c(=O)[nH]c4=O)O[C@@H]3COP(=O)(S)O[C@H]3C[C@H](n4cc(C)c(=O)[nH]c4=O)O[C@@H]3COP(=O)(S)O[C@H]3C[C@H](n4ccc5c(=O)[nH]c(N)nc54)O[C@@H]3COP(=O)(S)O[C@H]3[C@@H](O)[C@H](n4ccc(N)nc4=O)O[C@@H]3COP(=O)(S)O[C@H]3C[C@H](n4cc(C)c(=O)[nH]c4=O)O[C@@H]3COP(=O)(S)O[C@H]3[C@@H](O)[C@H](n4cnc5c(=O)[nH]c(N)nc54)O[C@@H]3COP(=O)(S)O[C@H]3C[C@H](n4cc(C)c(=O)[nH]c4=O)O[C@@H]3COP(=O)(S)O[C@H]3[C@@H](O)[C@H](n4ccc(N)nc4=O)O[C@@H]3COP(=O)(S)O[C@H]3C[C@H](n4cc(C)c(=O)[nH]c4=O)O[C@@H]3CO)[C@@H](COP(=O)(S)O[C@H]3[C@@H](O)[C@H](n4ccc(N)nc4=O)O[C@@H]3COP(=O)(S)O[C@H]3C[C@H](n4cc(C)c(=O)[nH]c4=O)O[C@@H]3COP(=O)(S)O[C@H]3C[C@H](n4cc(C)c(=O)[nH]c4=O)O[C@@H]3COP(=O)(S)O[C@H]3C[C@H](n4ccc5c(=O)[nH]c(N)nc54)O[C@@H]3COP(=O)(S)O[C@H]3[C@@H](O)[C@H](n4ccc(N)nc4=O)O[C@@H]3COP(=O)(S)O[C@H]3C[C@H](n4cc(C)c(=O)[nH]c4=O)O[C@@H]3COP(=O)(S)O[C@H]3[C@@H](O)[C@H](n4cnc5c(=O)[nH]c(N)nc54)O[C@@H]3COP(=O)(S)O[C@H]3C[C@H](n4cc(C)c(=O)[nH]c4=O)O[C@@H]3COP(=O)(S)O[C@H]3[C@@H](O)[C@H](n4ccc(N)nc4=O)O[C@@H]3COP(=O)(S)O[C@H]3C[C@H](n4cc(C)c(=O)[nH]c4=O)O[C@@H]3CO)O2)c(=O)[nH]c1=O (some centres undefined)
Activity [1]: Dose-dependent effect
Activity [2]: 0.12 ng/mL
Activity [3]: 0.14 ng/mL

Cc1cn([C@H]2C[C@H](OCC[C@H](O)COP(=O)(S)O[C@H]3C[C@H](n4cc(C)c(=O)[nH]c4=O)O[C@@H]3COP(=O)(S)O[C@H]3[C@@H](O)[C@H](n4ccc(N)nc4=O)O[C@@H]3COP(=O)(S)O[C@H]3C[C@H](n4cc(C)c(=O)[nH]c4=O)O[C@@H]3COP(=O)(S)O[C@H]3C[C@H](n4cc(C)c(=O)[nH]c4=O)O[C@@H]3COP(=O)(S)O[C@H]3C[C@H](n4ccc5c(=O)[nH]c(N)nc54)O[C@@H]3COP(=O)(S)O[C@H]3[C@@H](O)[C@H](n4ccc(N)nc4=O)O[C@@H]3COP(=O)(S)O[C@H]3C[C@H](n4cc(C)c(=O)[nH]c4=O)O[C@@H]3COP(=O)(S)O[C@H]3[C@@H](O)[C@H](n4cnc5c(=O)[nH]c(N)nc54)O[C@@H]3COP(=O)(S)O[C@H]3C[C@H](n4cc(C)c(=O)[nH]c4=O)O[C@@H]3COP(=O)(S)O[C@H]3[C@@H](O)[C@H](n4ccc(N)nc4=O)O[C@@H]3COP(=O)(S)O[C@H]3C[C@H](n4cc(C)c(=O)[nH]c4=O)O[C@@H]3CO)[C@@H](COP(=O)(S)O[C@H]3[C@@H](O)[C@H](n4ccc(N)nc4=O)O[C@@H]3COP(=O)(S)O[C@H]3C[C@H](n4cc(C)c(=O)[nH]c4=O)O[C@@H]3COP(=O)(S)O[C@H]3C[C@H](n4cc(C)c(=O)[nH]c4=O)O[C@@H]3COP(=O)(S)O[C@H]3C[C@H](n4ccc5c(=O)[nH]c(N)nc54)O[C@@H]3COP(=O)(S)O[C@H]3[C@@H](O)[C@H](n4ccc(N)nc4=O)O[C@@H]3COP(=O)(S)O[C@H]3C[C@H](n4cc(C)c(=O)[nH]c4=O)O[C@@H]3COP(=O)(S)O[C@H]3[C@@H](O)[C@H](n4cnc5c(=O)[nH]c(N)nc54)O[C@@H]3COP(=O)(S)O[C@H]3C[C@H](n4cc(C)c(=O)[nH]c4=O)O[C@@H]3COP(=O)(S)O[C@H]3[C@@H](O)[C@H](n4ccc(N)nc4=O)O[C@@H]3COP(=O)(S)O[C@H]3C[C@H](n4cc(C)c(=O)[nH]c4=O)O[C@@H]3CO)O2)c(=O)[nH]c1=O (some centres undefined)
Activity [1]: Dose-dependent effect
Activity [2]: 0.12 ng/mL
Activity [3]: 0.16 ng/mL

Cc1cn([C@H]2C[C@H](OCCOCCOCCOCCOCCOCCOP(=O)(S)O[C@H]3C[C@H](n4cc(C)c(=O)[nH]c4=O)O[C@@H]3COP(=O)(S)O[C@H]3[C@@H](O)[C@H](n4ccc(N)nc4=O)O[C@@H]3COP(=O)(S)O[C@H]3C[C@H](n4cc(C)c(=O)[nH]c4=O)O[C@@H]3COP(=O)(S)O[C@H]3C[C@H](n4cc(C)c(=O)[nH]c4=O)O[C@@H]3COP(=O)(S)O[C@H]3C[C@H](n4ccc5c(=O)[nH]c(N)nc54)O[C@@H]3COP(=O)(S)O[C@H]3[C@@H](O)[C@H](n4ccc(N)nc4=O)O[C@@H]3COP(=O)(S)O[C@H]3C[C@H](n4cc(C)c(=O)[nH]c4=O)O[C@@H]3COP(=O)(S)O[C@H]3[C@@H](O)[C@H](n4cnc5c(=O)[nH]c(N)nc54)O[C@@H]3COP(=O)(S)O[C@H]3C[C@H](n4cc(C)c(=O)[nH]c4=O)O[C@@H]3COP(=O)(S)O[C@H]3[C@@H](O)[C@H](n4ccc(N)nc4=O)O[C@@H]3COP(=O)(S)O[C@H]3C[C@H](n4cc(C)c(=O)[nH]c4=O)O[C@@H]3CO)[C@@H](COP(=O)(S)O[C@H]3[C@@H](O)[C@H](n4ccc(N)nc4=O)O[C@@H]3COP(=O)(S)O[C@H]3C[C@H](n4cc(C)c(=O)[nH]c4=O)O[C@@H]3COP(=O)(S)O[C@H]3C[C@H](n4cc(C)c(=O)[nH]c4=O)O[C@@H]3COP(=O)(S)O[C@H]3C[C@H](n4ccc5c(=O)[nH]c(N)nc54)O[C@@H]3COP(=O)(S)O[C@H]3[C@@H](O)[C@H](n4ccc(N)nc4=O)O[C@@H]3COP(=O)(S)O[C@H]3C[C@H](n4cc(C)c(=O)[nH]c4=O)O[C@@H]3COP(=O)(S)O[C@H]3[C@@H](O)[C@H](n4cnc5c(=O)[nH]c(N)nc54)O[C@@H]3COP(=O)(S)O[C@H]3C[C@H](n4cc(C)c(=O)[nH]c4=O)O[C@@H]3COP(=O)(S)O[C@H]3[C@@H](O)[C@H](n4ccc(N)nc4=O)O[C@@H]3COP(=O)(S)O[C@H]3C[C@H](n4cc(C)c(=O)[nH]c4=O)O[C@@H]3CO)O2)c(=O)[nH]c1=O (some centres undefined)
Activity [1]: Dose-dependent effect
Activity [2]: 0.21 ng/mL
Activity [3]: 0.12 ng/mL
